Screening data (PubChem)
Rows were chosen to be rich in hits. Some 5.9% of all compounds tested hit in one or more screens of this group.
Tcruzi prolif: blocks T. cruzi growth in NIH3T3 culture; T. cruzi beta-gal in NIH3T3, GalScreen luminescence, 90 h; inhibition, % at 8.34 µM; actives 5.9% (n = 77,000); AID 624255;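 active means mean inhibition above about 93%, with at least 55% of replicates each passing it, limit read from the data, passing the limit was not always enough; inconclusive means only one of those two conditions holds; inactive means neither condition holds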
IDH1 R132H inh: IDH1 R132H (human) inhibition. AID 624101. actives 0.18% (n = 70,000). inhibition, % at 10 µM. IDH1 R132H reductase, diaphorase/resazurin fluorescence, 60 min; in the data active means inhibition above about 34%; inconclusive means no clear call, values can overlap the other calls; inactive means below about 11%
Target sequence (O75874 whole entry R132H): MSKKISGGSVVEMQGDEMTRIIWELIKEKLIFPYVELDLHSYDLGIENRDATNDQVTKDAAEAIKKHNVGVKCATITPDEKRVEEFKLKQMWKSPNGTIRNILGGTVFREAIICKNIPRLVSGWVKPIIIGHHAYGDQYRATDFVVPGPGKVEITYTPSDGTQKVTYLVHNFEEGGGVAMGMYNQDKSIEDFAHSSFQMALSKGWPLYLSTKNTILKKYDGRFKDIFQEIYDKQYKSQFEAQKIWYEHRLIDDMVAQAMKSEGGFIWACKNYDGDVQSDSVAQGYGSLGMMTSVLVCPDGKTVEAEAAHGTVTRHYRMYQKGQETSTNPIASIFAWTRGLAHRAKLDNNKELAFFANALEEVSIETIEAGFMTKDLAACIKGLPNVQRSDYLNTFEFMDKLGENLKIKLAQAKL
KDM4C inh: inhibitors of human demethylase GASC-1 KDM4C. actives 0.15% (n = 96,000). inhibition, % at 12.5 µM. Q9H3R0. GST-KDM4C 2-372, H3K9me3 peptide, LANCE TR-FRET;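 active means mean replicate inhibition above about 25%, with at least 55% of replicates also reaching it, limit read from the data, passing the limit was not always enough; inconclusive means only one of those two conditions met; inactive means neither condition met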
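Test system – GST-tagged GASC-1 (JMJD2C) catalytic fragment, aa 2-372 · Medium – HEPES buffer, pH 7.5, plus ascorbate · Reagent – H3K9me3 peptide with Fe(II)/2OG · Compound – one test concentration per compound · Timing – 30 min reaction, 60 min detection, RT · Technique – TR-FRET with Eu antibody and ULight streptavidin, EDTA stop · Read-out basis – inhibition from TR-FRET ratio decrease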
Pf Dd2 growth: P. falciparum Dd2 growth inhibition. SYBR Green, 72 h; stronger effect = lower value. activity change, % at 10 µM. actives 2.3% (n = 94,000); in the data active means activity change below about -80%; inconclusive means no clear call, values can overlap the other calls
A number is an active result; – = inactive; ? = inconclusive; · = not tested or not shown.

SMILES | Tcruzi prolif | IDH1 R132H inh | KDM4C inh | Pf Dd2 growth
CN1C(=O)c2cc(NC(=O)Nc3ccc(Cl)cc3)ccc2OC[C@H]2O[C@@H](CC(=O)NCCN3CCCCC3)CC[C@H]21 | – | · | – | –
O=C(Cn1ncc2ccccc2c1=O)Nc1cccc([N+](=O)[O-])c1 | · | – | · | ·
Cc1ccsc1/C=N/NC(=O)c1cccc(C(=O)NO)c1 | · | – | · | ·
Cc1ccc(-c2ccc([C@@H]3[C@H](CO)N4CCCCN(S(=O)(=O)c5ccccc5C)C[C@@H]34)cc2)cc1 | – | · | – | -82
O=C(NC(Cc1ccccc1)C(=O)OCc1cnc(-c2ccccc2)o1)c1ccccc1 (stereo not given) | · | – | · | ·
C[C@@H]1CN([C@@H](C)CO)C(=O)c2cc(NC(=O)C3CCCCC3)ccc2O[C@@H](C)CCCCO[C@@H]1CN(C)C(=O)Nc1cccc2ccccc12 | – | · | – | -89
Cc1cc(OCC(=O)Nc2cccc(C(=O)O)c2)cc(C)c1Cl | · | – | · | ·
COc1cccc(S(=O)(=O)N2CCCCN3[C@@H](CO)[C@@H](c4ccc(C5=CCCCC5)cc4)[C@@H]3C2)c1 | – | · | – | -84
COc1cccc(-c2ccccc2[C@@H]2[C@@H](CO)N(C(=O)Cc3ccccc3)[C@H]2C#N)c1 | · | · | – | –
C[C@H](CO)N1C[C@H](C)[C@H](CN(C)Cc2ccc(Oc3ccccc3)cc2)Oc2ccc(NC(=O)CCCCCC(=O)Nc3ccccc3N)cc2CC1=O | – | · | – | -84.3
COCC(=O)Nc1ccc2c(c1)OC[C@H](C)N(Cc1ccncc1)C[C@H](C)[C@@H](OC)CN(C)C2=O | · | · | – | -85
Cc1ccc(S(=O)(=O)N(C)C[C@@H]2OCCCC[C@@H](C)Oc3ccc(NC(=O)Nc4ccc(F)cc4)cc3C(=O)N([C@H](C)CO)C[C@@H]2C)cc1 | · | – | · | -83.5
COc1ccc2c3c([nH]c2c1)[C@H](CO)N(C(=O)Nc1ccc(F)cc1)CC31CCN(S(=O)(=O)c2cccc(C)c2)CC1 | · | · | – | -82.6
C[C@@H]1CN([C@H](C)CO)C(=O)c2cc(NC(=O)Cc3ccccc3)ccc2O[C@@H](C)CCCCO[C@H]1CN(C)Cc1ccc(Cl)c(Cl)c1 | – | – | – | -83.6
C[C@H]1CN([C@@H](C)CO)C(=O)c2cccc(NC(=O)c3ccc(-c4nccs4)cc3)c2O[C@@H]1CN(C)Cc1ccc(C(=O)Nc2ccccc2N)cc1 | 104.2 | · | – | -89.9
O=S(=O)(Nc1ccc(Cl)cn1)c1cccc(S(=O)(=O)c2ccccc2)c1 | · | – | · | ·
COc1ccc2c3c([nH]c2c1)[C@H](CO)N(C(=O)C1CCCC1)CC31CCN(Cc2nccs2)CC1 | · | · | – | -83
C[C@@H]1CN([C@H](C)CO)C(=O)c2cc(NC(=O)Nc3ccccc3)ccc2O[C@@H](C)CCCCO[C@@H]1CN(C)S(=O)(=O)c1ccc(Cl)cc1 | – | – | – | -86
COc1cccc(S(=O)(=O)Nc2ccc3c(c2)[C@H]2C[C@@H](CC(=O)O)O[C@H](CO)[C@H]2O3)c1 | – | 72.2 | 38.5 | –
COc1ccc(N2C(=O)CC(SCC(=O)Nc3ccc(F)cc3)C2=O)cc1 (stereo not given) | · | – | · | ·
COc1ccc(S(=O)(=O)N(C)C[C@@H]2Oc3cc(C#CC4CCCCC4)ccc3S(=O)(=O)N([C@H](C)CO)C[C@H]2C)cc1 | – | · | – | -86
C[C@@H]1CN([C@@H](C)CO)C(=O)c2c(c3ccccc3n2C)-c2ccccc2CO[C@@H]1CN(C)Cc1ccc(Oc2ccccc2)cc1 | · | · | – | -87
Cc1cccc(-c2ccc([C@@H]3[C@@H](CO)N4CCCCN(C(=O)c5ccncc5)C[C@@H]34)cc2)c1 | – | · | – | –
COc1ccc(N(CC(=O)Nc2ccccc2F)S(C)(=O)=O)cc1Cl | · | – | · | ·
CSc1ccccc1NC(=O)C(C)N(c1ccc(C)cc1)S(C)(=O)=O (stereo not given) | · | – | · | ·
SMILES | Tcruzi prolif | IDH1 R132H inh | KDM4C inh | Pf Dd2 growth
O=C(O)CSc1nc2cc(N3CCOCC3)c(F)cc2[nH]1 | · | – | · | ·
O=C(Nc1cc(F)ccc1F)N1CCCCN2[C@H](CO)[C@H](c3ccc(-c4ccccc4)cc3)[C@H]2C1 | – | · | – | –
CCCC#Cc1ccc2c(c1)O[C@@H](CN(C)C)[C@@H](C)CN([C@H](C)CO)S2(=O)=O | – | 59 | 53 | –
COc1ccc2c3c([nH]c2c1)[C@H](CO)N(C(=O)Nc1ccc(F)cc1)CC31CCN(C(=O)Nc2ccc3c(c2)OCO3)CC1 | · | · | – | -85.6
Clc1ccc(-n2c(SCc3nc4ccccc4s3)nnc2-c2cccs2)cc1 | · | – | · | ·
C[C@@H]1CN([C@H](C)CO)S(=O)(=O)c2ccc(-c3ccncc3)cc2O[C@H]1CN(C)Cc1ccc(Oc2ccccc2)cc1 | – | – | – | -87
COc1ccc(-c2cc(C)nc(SCC(=O)Nc3ccccc3F)n2)cc1 | · | – | · | ·
CCCC(=O)N1CC2(C1)CN(Cc1ccc(Cl)cc1)[C@H](CO)c1[nH]c3cc(OC)ccc3c12 | · | · | – | -90
O=C(CCCCCCC(=O)N/N=C/c1cccnc1)NO | · | – | · | ·
COc1ccc(C#Cc2ccc([C@H]3[C@@H](CO)N4CCCCN(C(=O)Nc5cccc(F)c5)C[C@H]34)cc2)cc1 | – | · | – | ?
O=C(CSc1nc(O)cc(=O)n1-c1ccccc1)Nc1cccc2ccccc12 | · | – | · | ·
C[C@@H]1CN([C@@H](C)CO)C(=O)c2cc(NC(=O)c3ccccc3)ccc2O[C@@H](C)CCCCO[C@@H]1CN(C)S(=O)(=O)c1ccccc1 | – | · | – | –
CCCC(=O)Nc1ccc2c(c1)OC[C@@H](C)N(Cc1cc(F)ccc1F)C[C@@H](C)[C@H](OC)CN(C)C2=O | – | – | – | -86
N#Cc1ccc(-c2ccc([C@H]3[C@@H](CO)N4C(=O)CN(C(=O)Cc5ccccc5)C[C@@H]34)cc2)cc1 | · | · | – | -85
O=C(CN1CCOCC1)N1CCCCN2[C@H](CO)[C@@H](c3ccc(/C=C/c4ccccc4)cc3)[C@@H]2C1 | – | · | – | –
C[C@H](O)C#Cc1ccc2c(c1)O[C@H](CN(C)Cc1ccncc1)[C@@H](C)CN([C@@H](C)CO)S2(=O)=O | – | · | – | –
O=S(=O)(Nc1cccnc1)c1cccc(S(=O)(=O)c2ccc(Cl)c(Cl)c2)c1 | · | 46.7 | · | ·
COc1ccc(S(=O)(=O)N(C)C[C@@H]2Oc3ccc(NS(=O)(=O)c4ccc(Cl)cc4)cc3CC(=O)N([C@@H](C)CO)C[C@@H]2C)cc1 | – | – | – | -82.5
O=C(Nc1ccc(S(=O)(=O)NCC2CCCO2)cc1)c1cc(-c2ccccc2)nc2ccccc12 (stereo not given) | · | – | · | ·
C[C@@H]1CN([C@H](C)CO)C(=O)c2cc(NC(=O)CCC(F)(F)F)ccc2O[C@@H](C)CCCCO[C@H]1CN(C)C(=O)Nc1cccc2ccccc12 | – | – | – | –
C[C@@H]1CN([C@H](C)CO)C(=O)c2cc(NS(=O)(=O)c3cccs3)ccc2O[C@@H](C)CCCCO[C@H]1CN(C)S(=O)(=O)c1ccc(Cl)cc1 | · | – | – | –
COc1ccc2c3c(n(C)c2c1)[C@@H](CO)N(C(C)=O)CC31CCN(C(=O)Nc2ccc(F)cc2)CC1 | · | · | – | -83.3
O=C(O)C1C2CCC(O2)C1C(=O)Nc1ccc(S(=O)(=O)N2CCc3ccccc32)cc1 (stereo not given) | · | – | · | ·
C[C@@H]1CN([C@@H](C)CO)C(=O)c2c(c3ccccc3n2C)-c2ccccc2CO[C@@H]1CN(C)Cc1ccc(Cl)c(Cl)c1 | · | · | – | -87
CCCCc1c(-c2ccc(O)cc2)[nH]c2nccnc12 | · | – | · | ·
O=C(NCCCN1CCOCC1)c1cc2cc([N+](=O)[O-])ccc2oc1=O | · | – | · | ·
C[C@H]1CN([C@@H](C)CO)C(=O)Cc2cc(NC(=O)Cc3ccccc3)ccc2O[C@H]1CN(C)Cc1ccc(C(=O)Nc2ccccc2N)cc1 | · | – | – | -86.5
C[C@@H]1CN([C@@H](C)CO)C(=O)c2cc(NC(=O)Nc3ccccc3)ccc2O[C@@H](C)CCCCO[C@H]1CN(C)S(=O)(=O)c1ccc(Cl)cc1 | – | – | – | -82.9
